According to ChEMBL document CHEMBL3393003, “1,2,3,9b-Tetrahydro-5H-imidazo[2,1-a]isoindol-5-ones as a new class of respiratory syncytial virus (RSV) fusion inhibitors. Part 2: identification of BTA9881 as a preclinical candidate” (Bioorg Med Chem Lett, 2015):
Converted amounts (≈) assume the structure as drawn.

Experiments:
[1] = system: Respiratory syncytial virus; test: Antiviral activity against respiratory syncytial virus A2 infected in human Hep2 cells assessed as reduction in virus-induced cytopathic effect after 5 days by MTT assay; type: functional, organism-based; conditions: A2, HEp-2, 120 h
Outline: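 HEp2 cells (1.0 × 10⁴/well) infected at low moi (RSV A2 at moi 0.01) and added to serial compound dilutions; incubated 5 days at 37 °C, 5% CO₂. CPE read by MTT (1 mg/ml) metabolism after 2 h incubation.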

[2] = Cytotoxicity against human Hep2 cells assessed as reduction in cell viability after 5 days by MTT assay; type: cell-based, HEp-2
Outline: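 Uninfected HEp2 cells (1.0 × 10⁴/well) exposed to serial compound dilutions for 5 days at 37 °C, 5% CO₂. Viability read by MTT (1 mg/ml) metabolism after 2 h incubation.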

[3] = system: Respiratory syncytial virus; test: Antiviral activity against respiratory syncytial virus Long infected in human Hep2 cells assessed as reduction in virus-induced cytopathic effect after 5 days by MTT assay; type: functional, organism-based; conditions: HEp-2, 120 h
[4] = system: Respiratory syncytial virus; test: Antiviral activity against respiratory syncytial virus B1 infected in human Hep2 cells assessed as reduction in virus-induced cytopathic effect after 5 days by MTT assay; type: functional, organism-based; conditions: B1, HEp-2, 120 h
[5] = Lipophilicity, log D of the compound at pH 7.4 by chromatography; type: physicochemical; conditions: buffer
Outline: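 Effective logD measured chromatographically on an LC-ABZ column, octanol-saturated mobile phase at pH 7.4.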

[6] = Kinetic solubility in 0.01M HCl buffer at pH 2.0 by nephelometry; type: physicochemical; conditions: read-out: Kinetic_solubility
Outline: (§1)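 Compound dissolved in DMSO and added to 0.01 M HCl (pH 2) or pH 6.5 isotonic phosphate buffer, 1% final DMSO. Solubility range determined by nephelometry.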

[7] = Kinetic solubility in isotonic phosphate buffer at pH 6.5 by nephelometry; type: physicochemical; conditions: read-out: Kinetic_solubility; outline: as §1
[8] = Elimination half life in Sprague-Dawley rat at 5.1 mg/kg, iv; type: ADME, organism-based; set-up: dose 5.1 mg/kg, route intravenous; conditions: in vivo, read-out: beta t1/2 (converted)
[9] = Plasma clearance in Sprague-Dawley rat at 5.1 mg/kg, iv; type: ADME, organism-based; set-up: dose 5.1 mg/kg, route intravenous
[10] = Apparent volume of distribution in Sprague-Dawley rat at 5.1 mg/kg, iv; type: ADME, organism-based; set-up: dose 5.1 mg/kg, route intravenous; conditions: in vivo, read-out: Vz
[11] = Elimination half life in Sprague-Dawley rat at 19 mg/kg, po; type: ADME, organism-based; set-up: dose 19 mg/kg, route oral; conditions: in vivo, read-out: beta t1/2 (converted)
Outline: (§2)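 Male Sprague Dawley rats, n = 2, oral dose as suspension in hydroxypropylmethylcellulose, in carboxymethylcellulose, or in 0.5% HPMC/0.5% benzyl alcohol/0.4% Tween80. Cmax (µM), T1/2 and F (%) derived from plasma levels.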

[12] = Cmax in Sprague-Dawley rat at 19 mg/kg, po; type: ADME, organism-based; set-up: dose 19 mg/kg, route oral; conditions: in vivo; outline: as §2
[13] = Oral bioavailability in Sprague-Dawley rat at 19 mg/kg; type: ADME, organism-based; conditions: in vivo; outline: as §2
[14] = system: Respiratory syncytial virus; test: Potency shift index, ratio of EC50 for respiratory syncytial virus A2 infected in human Hep2 in presence of 1.5 mg/mL Alpha-1-acid glycoprotein to EC50 for respiratory syncytial virus A2 infected in human Hep2 in absence of Alpha-1-acid glycoprotein; type: functional
[15] = Drug metabolism in iv dosed Sprague-Dawley rat urine assessed as formation of pyridine N-oxides level; type: ADME, organism-based; conditions: in vivo
[16] = Drug metabolism in orally dosed Sprague-Dawley rat urine assessed as formation of pyridine N-oxides level; type: ADME, organism-based; conditions: in vivo, po
Plasma [17] = test: Drug metabolism in iv dosed Sprague-Dawley rat plasma assessed as formation of pyridine N-oxides level; type: ADME, organism-based; conditions: in vivo
Plasma [18] = test: Drug metabolism in orally dosed Sprague-Dawley rat plasma assessed as formation of pyridine N-oxides level; type: ADME, organism-based; conditions: in vivo, po
[19] = Elimination half life in Sprague-Dawley rat at 0.9 mg/kg, iv; type: ADME, organism-based; set-up: dose 0.9 mg/kg, route intravenous; conditions: in vivo, read-out: beta t1/2 (converted)
[20] = Plasma clearance in Sprague-Dawley rat at 0.9 mg/kg, iv; type: ADME, organism-based; set-up: dose 0.9 mg/kg, route intravenous
[21] = Apparent volume of distribution in Sprague-Dawley rat at 0.9 mg/kg, iv; type: ADME, organism-based; set-up: dose 0.9 mg/kg, route intravenous; conditions: in vivo, read-out: Vz
[22] = system: Respiratory syncytial virus; test: Resistance index, ratio of EC50 for VP-14637 resistant respiratory syncytial virus Long expressing F protein D489Y mutant to EC50 for wild type Respiratory syncytial virus Long

Row | Compound | EC50 [1] [nM] | CC50 at 120 h [2] [µM] | Ratio EC50 [14] | also measured
1 | O=C(c1csc(-c2cccnc2)n1)N1CCN2C(=O)c3ccncc3[C@]12c1ccc(Cl)cc1 | 13 |  |  | 
2 | O=C(c1ccno1)N1CCN2C(=O)c3ccncc3C12c1ccc(Cl)cc1 (racemic) | 370 | > 19 |  | 
3 | O=C(c1ccc(F)nc1)N1CCN2C(=O)c3ccncc3[C@]12c1ccc(Cl)cc1 | 75 |  |  | EC50 [3]: 130 nM; EC50 [4]: 290 nM; chromatographic logD [5]: 2.7; solubility kinetic [6]: > 100 µg/mL; solubility kinetic [7]: 25 µg/mL (≈ 61.2 µM); half-life [8]: 660 min; clearance [9]: 4.3 mL/min/kg; Vd [10]: 3.8 L/kg; half-life [11]: 558 min; Cmax [12]: 8.8 µM; bioavailability [13]: 75%
4 | O=C(c1cc2ccccc2o1)N1CCN2C(=O)c3ccncc3C12c1ccc(Cl)cc1 (racemic) | 6400 | > 17 |  | 
5 | O=C(c1csc(-c2cccs2)n1)N1CCN2C(=O)c3ccncc3C12c1ccc(Cl)cc1 (racemic) | 27 | > 15 | 16 | 
6 | O=C(c1ccoc1)N1CCN2C(=O)c3ccncc3C12c1ccc(Cl)cc1 (racemic) | 96 | > 19 | 2.4 | 
7 | O=C(c1ccc(F)nc1)N1CCN2C(=O)c3ccncc3C12c1ccc(Cl)cc1 (racemic) | 93 | > 48 | 1.8 | Drug metabolism [15]: metabolite_detected; Drug metabolism [16]: metabolite_detected; Drug metabolism (Plasma [17]): metabolite_detected; Drug metabolism (Plasma [18]): metabolite_detected
8 | O=C(Nc1ccc(F)cc1)N1CCN2C(=O)c3ccncc3C12c1ccc(Cl)cc1 (racemic) | 1000 | > 20 |  | 
9 | O=C(c1ccc(F)cc1)N1CCN2C(=O)c3cc[n+]([O-])cc3[C@@]12c1ccc(Cl)cc1 | 8600 |  |  | 
10 | Cn1cc(C(=O)N2CCN3C(=O)c4ccncc4C32c2ccc(Cl)cc2)c(C(F)(F)F)n1 (racemic) | 31 | > 16 | 4.3 | half-life [19]: 336 min; clearance [20]: 4 mL/min/kg; Vd [21]: 1.9 L/kg; half-life [11]: 426 min; Cmax [12]: 3.6 µM; bioavailability [13]: 38%; Drug metabolism [15]: metabolite_detected; Drug metabolism [16]: metabolite_detected; Drug metabolism (Plasma [17]): metabolite_detected; Drug metabolism (Plasma [18]): metabolite_detected
11 | O=C(c1cscn1)N1CCN2C(=O)c3ccncc3C12c1ccc(Cl)cc1 (racemic) | 180 | > 18 | 16 | 
12 | O=C(c1ccc2ccccc2n1)N1CCN2C(=O)c3ccncc3C12c1ccc(Cl)cc1 (racemic) | 8500 | > 17 |  | 
13 | O=C(c1csc(-c2ccncc2)n1)N1CCN2C(=O)c3ccncc3C12c1ccc(Cl)cc1 (racemic) | 2300 | > 15 |  | 
14 | O=C(c1csc(-c2cccnc2)n1)N1CCN2C(=O)c3ccncc3[C@@]12c1ccc(Cl)cc1 | 920 |  |  | 
15 | O=C(c1csc(-c2cccnc2)n1)N1CCN2C(=O)c3ccncc3C12c1ccc(Cl)cc1 (racemic) | 25 | > 15 | 10 | 
16 | Cn1cccc1C(=O)N1CCN2C(=O)c3ccncc3C21c1ccc(Cl)cc1 (racemic) | 20 | > 20 | 91 | 
17 | O=C(c1ccc(F)cc1)N1CCN2C(=O)c3ccncc3[C@@]12c1ccc(Cl)cc1 | 14000 |  |  | 
18 | O=C(c1ccoc1)N1CCN2C(=O)c3ccncc3[C@@]12c1ccc(Cl)cc1 | 670 |  |  | 
19 | O=C(c1ccc(F)nc1)N1CCN2C(=O)c3ccncc3[C@@]12c1ccc(Cl)cc1 | 7800 |  |  | 
20 | Cc1nnnn1N/C=C1\C=CC(=O)C(C(C2=C/C(=C/Nn3nnnc3C)C=CC2=O)c2ccc(O)cc2)=C1 (stereo unspecified) |  |  |  | Ratio EC50 [22]: >2174
21 | O=C(NCCc1ccc(F)cc1)N1CCN2C(=O)c3ccncc3C12c1ccc(Cl)cc1 (racemic) | 620 | > 20 |  | 
